The text below walks through data of ChEMBL document CHEMBL2150886, “Synthesis of [3β-acetoxy-urs-12-en-28-oyl]-1-monoglyceride and investigation on its anti tumor effects against BGC-823” (Bioorg Med Chem, 2011).

Active and inactive are the calls of the source. The rule behind the calls is not given here.

The test system of data set [1] is BGC-823. Briefly: Induction of apoptosis in human BGC823 cells assessed as induction of DNA fragmentation at 10 to 40 uM incubated for 48 hrs by alkaline comet assay. The format is functional, cell-based. An outline of the steps:
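Alkaline comet assay on about 10⁵ BGC-823 cells after 48 h at 37 °C with 10, 20 or 40 µM. Cells with diffuse fan-like tails and small heads were scored as apoptotic; large defined heads with minimal DNA diffusion were scored as normal.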

For data set [2], the system named is BGC-823. Briefly: Reduction in survivin protein expression in human BGC823 cells at 10 uM incubated for 48 hrs by Western blotting. It counts as functional. An outline of the steps: (§1)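 BGC-823 cells were treated with 10, 20 or 40 µM for 48 h, detached with trypsin/EDTA, and more than 10⁶ cells were lysed. Protein was quantified by Bradford, and 150–200 µg per lane was run on 12.5% SDS-PAGE and transferred to PVDF. Antibodies: Survivin 1:1000, Bcl-2 1:200, β-actin 1:1000; HRP secondary 1 h; ECL detection. Expression was quantified relative to control.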
Background: A western blot detects proteins with antibodies after separation by electrophoresis.

Data set [3] relates to Mus musculus. The experiment in a line: Toxicity in human BGC823 cells xenografted nude mouse assessed as body weight changes at 6 mg/kg, iv treated on day 1 post tumor implant (reference value: 19.69 +/- 1.21 grams). The settings on record: in vivo. It counts as organism-based, BGC-823. More on the design: dose 6 mg/kg, route intravenous. On the technique in general: Xenograft models place foreign cells or tissue in a host animal.

Data set [4] relates to BGC-823. Briefly: Induction of apoptosis in human BGC823 cells assessed as increase in caspase 3 activity at 20 uM incubated for 48 hrs relative to untreated control. The format is functional. An outline of the steps:
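BGC-823 cells were exposed to 0, 10 or 20 µM for 48 h, detached with trypsin/EDTA and washed in cold PBS. About 10⁶ cells were lysed, and the lysate was incubated 1 h with Ac-DEVD-pNA, with cleavage read at 405 nm. Activity was normalised to Bradford protein and expressed relative to the untreated control. Mean ± SD of three independent experiments.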

Data set [5] has as its system BGC-823. The experiment in a line: Induction of apoptosis in human BGC823 cells assessed as early apoptotic cell population at 40 uM by annexinV/propidium iodide staining (reference value: 1.9%). The format is functional.
Data set [6] relates to BGC-823. Briefly: Antitumor activity against human BGC823 cells xenografted in nude mouse assessed as reduction in tumor volume at 6 mg/kg, iv dosed 5 times. The format is functional. Further details: scale not given: the % may be the effect or the level left. An outline of the steps:
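Male nude mice (5 weeks, 18–22 g) inoculated subcutaneously with 1 × 10⁷ BGC-823 cells. At about 200 mm³ tumours, animals were randomised into four groups of eight. Each received 0.2 mL iv by tail vein; controls got 0.9% saline. Tumour volume was measured daily as 0.5 × length × width²; tumours were weighed at the end. Values are mean ± SD, n = 8.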

Data set [7] concerns BGC-823. The experiment in a line: Reduction in survivin protein expression in human BGC823 cells at 20 uM incubated for 48 hrs by Western blotting. It counts as functional. An outline of the steps:
as §1

Data set [8] has as its system Mus musculus. Briefly: Toxicity in human BGC823 cells xenografted nude mouse assessed as body weight changes at 6 mg/kg, iv treated […] on day 1, 4, 7, 10, 13 and day 16 post tumor implant (reference value: 20.12 +/- 1.52 grams). It counts as organism-based, BGC-823. More on the design: dose 6 mg/kg, route intravenous. The settings on record: in vivo.
For data set [9], the system named is Mus musculus. Briefly: Toxicity in human BGC823 cells xenografted nude mouse assessed as body weight changes at 30 mg/kg, iv treated on day 1 post tumor implant (reference value: 19.69 +/- 1.21 grams). The format is organism-based, BGC-823. More on the design: dose 30 mg/kg, route intravenous. The note with it: in vivo. An outline of the steps: (§2)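 Nude mice (male, 5 weeks, 18–22 g) carried subcutaneous BGC-823 xenografts from 1 × 10⁷ cells. Dosing started at about 200 mm³ tumour volume, with eight mice per group. Each dose was 0.2 mL given iv; the saline control received 0.9% saline. Body weight was recorded on days 1, 4, 7, 10, 13 and 16 of treatment and reported as mean ± SD, n = 8.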

Data set [10] deals with BGC-823. Briefly: Induction of cell shrinkage in human BGC823 cells at 30 uM incubated for 48 hrs by MTT assay. It counts as functional, cell-based.
In data set [11] the test system is BGC-823. The experiment in a line: Cell cycle arrest in human BGC823 cells assessed as accumulation of cells at subG0/G1 phase incubated for 24 to 72 hrs by propidium iodide staining based flow cytometry. It counts as functional. An outline of the steps:
(§3)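 BGC-823 cells were exposed to 20 µM for 24, 48 or 72 h, or to 10, 20 or 40 µM for 48 h. About 10⁶ cells were harvested and stained with propidium iodide using a cell cycle kit, then analysed by flow cytometry. Percentages were read for sub-G0/G1, G0/G1, S and G2/M. Each experiment was run at least three times; mean ± SD.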
On the technique in general: A flow cytometer gives signals particle by particle.

In data set [12] the test system is BGC-823. Briefly: Induction of apoptosis in human BGC823 cells assessed as viable cell population at 10 uM by annexinV/propidium iodide staining (reference value: 95.5%). It counts as functional.
Data set [13] deals with BGC-823. The experiment in a line: Cell cycle arrest in human BGC823 cells assessed as accumulation of cells at subG0/G1 phase at 40 uM incubated by propidium iodide staining based flow cytometry (Rvb= 0.66%). The settings on record: TDE = time-dependent effect. It counts as functional. An outline of the steps: as §3
The subject of data set [14] is BGC-823. Briefly: Induction of apoptosis in human BGC823 cells assessed as early apoptotic cell population at 20 uM by annexinV/propidium iodide staining (reference value: 1.9%). It counts as functional.
Data set [15] has as its system Mus musculus. The experiment in a line: Toxicity in human BGC823 cells xenografted nude mouse assessed as body weight changes at 30 mg/kg, iv treated 4 times on day 1, 4, 7 and 10 post tumor implant (reference value: 20.54 +/- 1.45 grams). It counts as organism-based, BGC-823. Further details: dose 30 mg/kg, route intravenous. The settings on record: in vivo. An outline of the steps:
as §2

In data set [16] the test system is BGC-823. The experiment in a line: Induction of apoptosis in human BGC823 cells assessed as necrotic damaged cell population at 20 uM by annexinV/propidium iodide staining (reference value: 0.5%. The format is functional.
Data set [17] concerns Mus musculus. The experiment in a line: Toxicity in human BGC823 cells xenografted nude mouse assessed as body weight changes at 30 mg/kg, iv treated 2 times on day 1 and day 4 post tumor implant (reference value: 20.58 +/- 1.35 grams). It counts as organism-based, BGC-823. More on the design: dose 30 mg/kg, route intravenous. The settings on record: in vivo. An outline of the steps:
as §2

Data set [18] deals with BGC-823. Briefly: Cell cycle arrest in human BGC823 cells assessed as accumulation of cells at subG0/G1 phase at 20 uM incubated for 24 hrs by propidium iodide staining based flow cytometry (Rvb= 0.66%). It counts as functional. An outline of the steps: as §3
Data set [19] has as its system BGC-823. Briefly: Induction of apoptosis in human BGC823 cells assessed as late apoptotic cell population at 30 uM by annexinV/propidium iodide staining (reference value: 2.1%). The format is functional.
Data set [20] has as its system BGC-823. Briefly: Induction of apoptosis in human BGC823 cells assessed as viable cell population at 40 uM by annexinV/propidium iodide staining (reference value: 95.5%). It counts as functional.
Data set [21] deals with BGC-823. Briefly: Induction of apoptosis in human BGC823 cells assessed as early apoptotic cell population at 10 uM by annexinV/propidium iodide staining (reference value: 1.9%). It counts as functional.
A further data set concerns HT-29. Briefly: Cytotoxicity against human HT-29 cells incubated for 48 hrs by MTT assay. The format is functional, cell-based. The settings on record: HT-29, 48 h. An outline of the steps: (§4)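 Cells were grown in RPMI-1640 with 10% heat-inactivated FCS at 37 °C under 5% CO₂, seeded at 5 × 10³ per well and left 24 h. Compounds in DMSO were diluted in medium to 0.5% final DMSO; controls received 0.5% DMSO. Exposure was 24–72 h, followed by MTT for 4 h, formazan dissolved in DMSO, and A570. Six wells per sample; IC₅₀ taken at 50% inhibition; ≥3 repeats.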

Data set [22] deals with Mus musculus. Briefly: Toxicity in human BGC823 cells xenografted nude mouse assessed as body weight changes at 30 mg/kg, iv treated 3 times on day 1, day 4 and day 7 post tumor implant (reference value: 20.79 +/- 1.29 grams). The format is organism-based, BGC-823. More on the design: dose 30 mg/kg, route intravenous. The settings on record: in vivo. An outline of the steps:
as §2

Data set [23] is described as follows: Cytotoxicity against human GES-1 cells incubated for 48 hrs by MTT assay. The format is cell-based. The note with it: GES1, 48 h. An outline of the steps:
as §4

For the compound `CC(=O)O[C@H]1CC[C@]2(C)[C@H]3CC=C4[C@@H]5[C@@H](C)[C@H](C)CC[C@]5(C(=O)OCC(O)CO)CC[C@@]4(C)[C@]3(C)CC[C@H]2C1(C)C` (some centres undefined), the Activity entry was “Dose-dependent effect” with BGC-823 [1]; 37.6% with BGC-823 [2]; 19.21 g with Mus musculus [3]; 7.4% with BGC-823 [5]; 29.3% in the data set with BGC-823 [6]; 43.1% in the data set on BGC-823 [7]. Also, the Activity with Mus musculus [8] is 20.09 g; in the data set with Mus musculus [9] it was 19.26 g; in the data set on BGC-823 [11], “Dose-dependent effect”; with BGC-823 [12] it was 92.7%; with BGC-823 [13] it was “tde”; with BGC-823 [14], 19.4%. In addition, the Activity is 19.16 g in the data set with Mus musculus [15]; 0.1% in the data set with BGC-823 [16]; 19.61 g in the data set on Mus musculus [17]; 3.71% in the data set with BGC-823 [18]; 29% in the data set on BGC-823 [19]; 2% with BGC-823 [20]. For the same compound, the Activity was determined as 4.5% with BGC-823 [21] and 19.29 g in the data set with Mus musculus [22]. In addition, the “fold change (FC)” value with BGC-823 [4] was 3.65. The result with BGC-823 [10] was Active. The IC50 in the data set with HT-29 is 18.4 µM; in [23], 155 µM.

The IC50 is the concentration at which inhibition is half-maximal.
